PPC-1+TRAIL kill – PPC-1 cancer cell killing with TRAIL present; PPC-1 cells + TRAIL, ATPLite viability luminescence; cell killing (% activity), % at 4 µM or 5 µM; 0.41% of 220,000 active; AID 1443;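 active means cell killing above 50% in the first pass at 4 µM, then a duplicate retest at 5 µM averaging 50% or more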;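 further: plate controls were cells with TRAIL plus DMSO for no effect and medium-only wells lacking cells for full effect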
iPSC survival up – enhancers of human iPSC single-cell survival; hiPSC single-cell survival, ATPlite luminescence; 100% = ROCK inhibitor wells, 0% = DMSO; survival enhancement, % at 20 µM; 0.044% of 360,000 active; in the data active means survival enhancement above about 18%;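 further: cells exposed to compounds for 16 hours before the ATP read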
FLuc inh counter – inhibits firefly luciferase, flagging false hits in luciferase inhibition screens; inhibition, % at 10 µM; ATPLite firefly luciferase biochemical luminescence, 10 min; 1.5% of 200,000 active;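 active means inhibition above about 50% when tested at 10 µM, limit read from the data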
Target sequence (P08659 whole entry, looked up): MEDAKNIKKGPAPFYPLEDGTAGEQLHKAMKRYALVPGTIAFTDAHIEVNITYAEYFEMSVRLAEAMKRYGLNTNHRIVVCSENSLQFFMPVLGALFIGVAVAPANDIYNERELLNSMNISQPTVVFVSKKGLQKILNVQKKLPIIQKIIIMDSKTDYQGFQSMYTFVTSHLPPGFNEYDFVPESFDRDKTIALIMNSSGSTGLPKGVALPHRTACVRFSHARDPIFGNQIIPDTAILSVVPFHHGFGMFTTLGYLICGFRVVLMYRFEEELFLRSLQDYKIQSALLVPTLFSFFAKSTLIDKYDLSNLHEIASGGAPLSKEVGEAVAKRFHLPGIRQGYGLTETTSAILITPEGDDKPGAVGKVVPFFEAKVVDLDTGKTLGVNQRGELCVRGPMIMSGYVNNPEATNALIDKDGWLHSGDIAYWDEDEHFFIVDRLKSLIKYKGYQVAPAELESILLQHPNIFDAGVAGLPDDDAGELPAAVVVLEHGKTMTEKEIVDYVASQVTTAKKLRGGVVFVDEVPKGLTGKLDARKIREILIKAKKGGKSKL
C8 TRAIL sens – sensitizes caspase-8 expressing cells to TRAIL | 1% of 360,000 active | NB7+C8 cells + TRAIL, ATPlite viability luminescence | inhibition (viability loss, TRAIL sensitization), % at 10 µM;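 active means compounds causing at least 50% loss of cell viability in the single-dose screen, relative to plate controls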
FLuc stim CS – firefly luciferase counter-screen for stimulation assays; P08659; ATPlite luciferase biochemical, luminescence, 10 min; 0 = ATP-free wells, 1 = DMSO control; activation factor at 10 µM; 200,000 tested, under 10 active; AID 1027;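 active means luciferase activation factor, scaled between plate controls, of at least 2 with compound at 10 µM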
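Assay system: Luciferase/luciferin detection reagent, cell-free biochemical luciferase assay / Read-out: luciferase activation / Benchmarks: No-ATP low control, compound-free enzyme-plus-ATP high control / Medium: PBS buffer for ATP / Detection: luminescence measurement of luciferase light output / Schedule: 10 min at ambient temperature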
beta cell repl – induces beta-cell replication in MIN6 cells; MIN6 cells proliferation, ATPlite luminescence, 48 h; cells starved in 0.2% serum; 100% = growth in 10% serum; proliferation, % at 10 µM; 0.29% of 330,000 active; AID 2380;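 active means compounds whose signal lies at least 3.5 SD above the mean of all wells on their plate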;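 further: 0% = DMSO-treated cells in low-serum medium and 100% = 10% serum control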
Numbers without * were called inactive; . = no result given. This is a sample that favours compounds with a hit; in the whole collection about 1.8% have one here.

SMILES	PPC-1+TRAIL kill	iPSC survival up	FLuc inh counter	C8 TRAIL sens	FLuc stim CS	beta cell repl
COc1ccc(/C=C(\C#N)C(=O)OCC(=O)Nc2ccc(-c3nc4ccc(C)cc4s3)cc2)cc1	40	0	44	54*	0.6	-6
CCCC(=O)N1CCCC(c2cc(C(=O)Nc3ccccc3)no2)C1 (centres undefined)	.	-4	.	52*	.	.
O=C(Nc1ccc(N2CCN(C(=O)c3cccs3)CC2)cc1)c1ccc([N+](=O)[O-])o1	.	0	.	94*	.	-7
O=c1oc2c(O)cccc2cc1-c1nc2ccccc2[nH]1	.	-1	.	69*	.	-7
Cc1sc2nc(C)n(/N=C/c3ccc(O)cc3)c(=O)c2c1C	-6	0	-4	50*	1	0
CC(=O)N1CCN(CC(=O)Nc2cccc(S(=O)(=O)N3CCCCC3)c2)CC1	.	0	.	-33	.	1
O=C1C(=Cc2ccc(Cl)cc2)Cc2ccccc21	.	-3	.	16	.	.
CCOC(=O)Cc1csc(NC(=O)/C=C\c2ccccc2Cl)n1	35	-2	56*	42	0.4	-2
Cc1c(C(=O)NCc2ccccc2C(F)(F)F)sc(=O)n1Cc1ccc(S(=O)(=O)N(C)C)cc1	.	0	.	15	.	.
C#Cc1ccc([C@H]2C=C(C(=O)N3CCOCC3)O[C@@H](OCC)[C@@H]2CCCO)cc1	0	3	-5	1	1.1	-6
FC(F)(F)C1=Nc2cccc3cccc(c23)N1	.	0	.	51*	.	-7
O=C(N/N=C\c1ccc(F)cc1)c1ccc(F)cc1	45	0	58*	14	0.4	0
Cc1cc(NC(=O)C(C)SCC(=O)N(C)CC(=O)Nc2ccc(F)cc2)no1 (centres undefined)	.	0	.	10	.	-1
Cn1c(N)c(C(=O)CCl)c(=O)n(Cc2ccccc2)c1=O	9	-2	-6	90*	1.1	-1
COc1ccc(-c2cn3cc(Cl)ccc3n2)cc1OC	7	-1	27	10	0.7	-4
COC(=O)c1cn[nH]c1NC(=S)Nc1ccc(Cl)c(Cl)c1	17	-2	25	18	0.8	-2
CCCCn1c(C)nc2cc(S(=O)(=O)N3CCOCC3)ccc21	.	0	.	-2	.	0
N#C/C(=C/c1ccc(N2CCOCC2)o1)C(=O)Nc1ccccc1	8	-1	55*	30	0.4	.
CC(C)(C)c1cc(/C=C2\NC(=O)NC2=O)cc(C(C)(C)C)c1O	.	0	.	-23	.	-4
O=C(CCl)N(CCc1ccccc1)CCc1ccccc1	.	-1	.	95*	.	-4
CC(Oc1cccc([N+](=O)[O-])c1)C(=O)NCCC1=CCCCC1 (centres undefined)	.	0	.	-24	.	3
O=C(NCCCN1CCCC(O)C1)c1cc(COc2ccc(F)cc2F)on1 (centres undefined)	.	0	.	-5	.	-3
Cc1csc(N=Nc2ccc(N(C)C)cc2)[n+]1[O-]	.	-2	.	81*	.	.
C(=N\Nc1nncc2ccccc12)/c1ccccc1	27	-1	.	50*	.	-1
O=C(N/N=C/C1CC=CCC1)c1ccccc1O (centres undefined)	-24	-2	28	5	0.7	-2
SMILES	PPC-1+TRAIL kill	iPSC survival up	FLuc inh counter	C8 TRAIL sens	FLuc stim CS	beta cell repl
Brc1nc(-c2ccccc2)nc(-c2ccccc2)c1Br	.	0	.	94*	.	-4
COc1ccccc1/C=C/C(=O)Nc1cccc(C(C)=O)c1	9	0	17	-4	0.8	0
O=C(CCNC(=O)c1ccccc1Cl)Nc1nc(-c2ccccc2Cl)cs1	3	-1	-7	7	1.1	-5
COc1ccc(N2CCN(c3nc(-c4cccs4)nc4ccccc34)CC2)cc1	4	1	-3	-3	1	1
O=C(N/C(=C\c1ccccc1)C(=O)N1CCOCC1)c1ccccc1Cl	.	0	.	1	.	-1
CCOC(=O)c1ccc(NC(=O)c2nc[nH]c2C(=O)NCCNC(=O)c2[nH]cnc2C(=O)Nc2ccc(C(=O)OCC)cc2)cc1	.	-5	.	92*	.	-6
Cc1cc(C)n(-c2ccc(C(=O)Nc3ccccn3)cc2)n1	-17	-4	65*	49	0.3	-4
COc1ccc2nc(-c3ccc(F)cc3)sc2c1	.	-4	.	65*	.	-5
O=[N+]([O-])c1c(Nc2ccccn2)cc(Cl)c2nonc12	18	-1	.	85*	.	-4
CC(=O)c1cc2c(cc1NC(=O)C1CCC1)OCO2	8	2	-3	5	1	1
Cc1ccc(S(=O)(=O)Nc2ccc(NC(=O)c3cccnc3)cc2)cc1	11	1	2	-21	1	1
COc1ccc(-c2nc(-c3ccc(Br)o3)no2)cc1OC	18	0	4	-3	1	-2
CC(C)(C)OC(=O)NCc1ccc(NC(=O)c2nc[nH]c2C(=O)N[C@@H](Cc2ccccc2)C(=O)OCc2ccccc2)cc1	-4	2	.	83*	.	-8
CSc1ccc(C2NN=C(c3ccccc3)S2)cc1 (centres undefined)	.	-1	.	84*	.	-3
CCCCC(=O)N(C)c1c(C)nc2ccc(C(=O)N3CCNC(=O)C3)cn12	.	1	.	-6	.	.
O=C(CSc1nnc(NC(=O)c2ccccc2)s1)NCc1ccco1	.	-1	.	61*	.	-6
O=C(N/N=C/C1CC=CCC1)c1ccc(Cl)cc1O (centres undefined)	-5	-1	55*	-14	0.4	0
CCc1nc(SCC(=O)NC2CCCC2)c2oc3ccccc3c2n1	.	0	.	-3	.	0
Cc1onc(-c2c(Cl)cccc2Cl)c1C(=O)ONC(=O)c1ccccc1	3	-1	.	52*	.	-4
O=[N+]([O-])c1cc(S(=O)(=O)N2CCCCCC2)ccc1F	31	-2	-4	75*	1	.
COc1ccc(C2=CC(=O)C[C@H](c3ccc(OC)c(OC)c3)C2)cn1	.	46*	.	-9	.	6
O=C1/C(=C/c2cccs2)Sc2ccccc21	11	-3	68*	0	0.3	2
O=c1c2ccccc2nc2n1C(CBr)CN2 (centres undefined)	5	-1	.	-21	.	-2
CCc1ccc2nc3n[nH]c(N)c3cc2c1	33	-6	70*	42	0.3	-4
Cc1cc(N/N=C/c2ccc(O)c(C)c2O)nc(-c2ccccc2O)n1	64*	0	6	45	0.9	.
COc1ccc(C/C(N)=N/OC(=O)c2cccc([N+](=O)[O-])c2)cc1	19	0	-1	12	1	-4
CC(=O)c1c(C)[nH]c(C(=O)NNC(=O)c2ccc(Br)cc2)c1C	.	0	.	6	.	-2

Assay outcomes deposited in PubChem BioAssay by Sanford-Burnham Center for Chemical Genomics.
